Bridge positions count the residues as written; N and C are the ends. Peptide text beside a SMILES is read from it.
What was measured:
CD13 (aminopeptidase N) = CD13 (aminopeptidase N) (Homo sapiens, UniProt P15144); experiment: CD13 enzyme inhibition / steady-state enzyme kinetic analysis; type: biochemical; conditions: for inhibition model (affected Km, but not Vmax of CD13): steady-state kinetics, double reciprocal plot; for effect of glycine N-methylation of the named peptide on CD13 inhibition: methylated vs non-methylated peptide
Procedure, shortened: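 Enzyme inhibition was run with methylated and non-methylated peptides. IC50 is the peptide concentration inhibiting 50% of activity, from independent experiments each in duplicate. For steady-state kinetics, initial velocity was measured across varied substrate and peptide amounts and plotted as V versus substrate and as double-reciprocal plots. Ki came from two independent experiments (mean ± SE).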

[1] = type: physicochemical; conditions: 37 °C, 0.1 M ammonium bicarbonate, pH 8.5, 16 or 42 h
αvβ3 integrin = αvβ3 integrin (Homo sapiens, UniProt P05106+P06756); experiment: Integrin binding assay; conditions: after 16 h of incubation in 0.1 M ammonium bicarbonate pH 8.5, 37 °C; competitive ELISA
CD13 = CD13 (Homo sapiens, UniProt P15144); experiment: MS analysis of peptides after incubation with CD13; type: biochemical; conditions: 40 min incubation with CD13, peptide 30 µM
Procedure, shortened: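 Peptides were incubated with or without CD13 (the no-enzyme incubation served as control), then analysed by MS.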

[2] = tested on: CD13+ endothelial cells (HUVEC); experiment: Binding of peptide-Qdot605 nanoparticles to cultured HUVEC; type: cell-based, human; conditions: peptide coupled to Qdot605 fluorescent nanoparticles, 6 nM, 2 h
Procedure, shortened: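 The control was nanoparticles activated with sulfo-SMCC but lacking peptide. Cell-bound Qdots (red) were imaged by fluorescence microscopy at 400X, with DAPI nuclear counterstain.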

[3] = physiological solutions; cited from earlier work

Compound | Ki (CD13 (aminopeptidase N)) [µM] | inhibition model (affected Km, but not Vmax of CD13) (CD13 (aminopeptidase N)) | asparagine deamidation (change of molecular mass by MS) [1] | binding to αvβ3 integrin after incubation (αvβ3 integrin) | effect of glycine N-methylation of the named peptide on CD13 inhibition (CD13 (aminopeptidase N)) | change in molecular mass upon incubation with CD13 (peptide cleavage) (CD13) | binding to CD13+ endothelial cells (HUVEC) [2] | half-life (deamidation) [3] [h]
N=C(N)NCCC[C@@H]1NC(=O)CNC(=O)[C@H](CC(N)=O)NC(=O)[C@@H](N)CSSC[C@@H](C(=O)O)NC1=O [CNGRC, reference compound] (H-CNGRC-OH; disulfide 1-5; N-terminus and C-terminus assumed) | 134 ± 28 | competitive inhibition |  |  |  |  |  | 
N=C(N)NCCC[C@@H]1NC(=O)CNC(=O)[C@H](CC(N)=O)NC(=O)CNC(=O)[C@H](CS)NC(=O)CNC1=O [N1, c[CGNGRG]] (cyclo(CGNGRG)) | 12.4 ± 5.4 | competitive inhibition | complete deamidation | could bind | did not impair CD13 binding | No change | could bind | 
CNGRCG |  |  |  |  |  |  |  | 3 to 5
cyclo(CNGRGG) [N3] |  |  |  | could bind | reduction of inhibitory potency |  |  | 

Reference: PMC5624507 (Advanced functional materials, 2017)
